According to paper PMC7719388 (Clinical and Translational Science, 2020):
Entries after “also recorded” stand apart in the source; their conditions may differ. Where two headings read alike, the source gives them in different places.

What was measured:
[1] = system: healthy male subjects; experiment: First-in-human single ascending dose study: safety and tolerability; type: in vivo
Outline: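 Six cohorts were randomized 6 active vs 2 placebo (5 vs 2 in cohort 1), with two sentinel subjects dosed 48 h ahead. Dosing was a 30-min IV infusion. Cohorts 1–3 used sterile water diluent and an 18G cannula. Cohorts 4–6 used 5% glucose at 1 mg/mL, a 16G cannula in the largest antecubital vein and a 5 mL 5% glucose flush. Monitoring covered AEs, physical examinations, vital signs, 24-h Holter and laboratory tests; discharge was at 7 days.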

[2] = Pharmacokinetics after 30-minute intravenous infusion; type: in vivo, human
Outline: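 Healthy men received a 30-min IV infusion of test compound. Serum levels were measured by validated LC‑MS/MS (lower limit of quantification 5 ng/mL), with samples taken after each ECG extraction. Noncompartmental analysis was done per dose level. Values below the limit were set to zero before Tmax and treated as missing after Tmax.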

[3] = system: healthy male subjects; experiment: 24-hour Holter ECG: QTcF, QT subintervals and concentration-effect analysis; type: in vivo, human; conditions: for ΔΔ Tp‐Tend / ΔΔJp‐Tpc / ΔΔQRS / ΔΔQTcF: model prediction at geometric mean Cmax
Outline: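 Healthy men aged 18–45 received a 30-min IV infusion of test compound or 0.9% NaCl placebo, randomized and double-blind. 12-lead Holter recording ran for 24 h from just before dosing. At set times subjects lay supine for at least 8 min, and triplicate ECGs were extracted from the last 3 min. A blinded operator used global median beat analysis. QT was Fridericia-corrected and split into QRS, Jp‑Tpc and Tp‑Tend. Placebo-corrected change from baseline was modelled linearly against concentration, with subject as a random effect, and predicted at geometric mean Cmax per dose.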

[4] = system: healthy male subjects; experiment: Tremorography; type: in vivo, human; conditions: all dose levels
Outline: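 A three-axis accelerometer was taped to the dorsal mid third ray of the right hand. Subjects sat semirecumbent with the arm extended horizontally, hand dorsum up, at predefined pre- and post-dose times. Each axis was bandpass filtered at 1–20 Hz (zero-phase third-order Butterworth). Power spectral densities were combined by L1-norm, and the read-outs were peak frequency and its amplitude.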

[5] = system: KCa2 channel; experiment: In vitro inhibition of KCa2 channels; type: biochemical; conditions: equivalent of 0.77 µM
[6] = system: KCa2 channel; conditions: cited from earlier work
[7] = system: Kv11.1 (human ether‐à‐go‐go‐related gene) channel; conditions: read-out: IC50 for the Kv11.1 channel; in vitro; ref unpublished data; cited from earlier work
[8] = in man, assumed; cited from earlier work
[9] = system: minipigs; conditions: high dose levels (equivalent to 27.3 mg/kg in man); cited from earlier work
[10] = system: conscious pigs; conditions: ref unpublished data; cited from earlier work
[11] = in vitro, 30 µM (estimated concentration: 12,000 ng/mL); preclinical; cited from earlier work
[12] = cited from earlier work
[13] = 2 mg/kg, mean volume 15.0 mL, 6 subjects
[14] = 2 mg/kg, mean volume 33.3 mL, 6 subjects
[15] = 1.5 and 2 mg/kg, 3+3 subjects, changed formulation
[16] = 3 and 4 mg/kg, 3+3 subjects, changed formulation
[17] = 5 and 6 mg/kg, 3+3 subjects, changed formulation

CN(CC#N)C(=O)C[C@H](Nc1nc2ccccc2[nH]1)c1cccc(C(F)(F)F)c1 [AP30663]
Number of AEs ([1]; 1 mg/kg, 5 subjects): 1 | Number of infusion site AEs ([1]; 1 mg/kg, 5 subjects): 1 | Severity of AEs ([1]; 1 mg/kg, 5 subjects): Mild | Number of subjects with AEs ([1]; 1 mg/kg, 5 subjects, AEs considered related): 1 (20%) | Median duration of AEs ([1]; 1 mg/kg, 5 subjects, subject lost to follow-up, AE ongoing at day 7): >7 days ^a | Median duration of AEs [1, 13]: 0.521 days | Number of AEs [1, 13]: 4 | Number of infusion site AEs [1, 13]: 4 | Number of subjects with AEs [1, 13]: 4 (67%) | Severity of AEs [1, 13]: Mild | Median duration of AEs [1, 14]: 32 days | Number of AEs [1, 14]: 10 | Number of infusion site AEs [1, 14]: 10 | Number of subjects with AEs [1, 14]: 5 (83%) | Severity of AEs [1, 14]: Mild | Median duration of AEs [1, 15]: 1.08 days | Number of AEs [1, 15]: 3 | Number of infusion site AEs [1, 15]: 3 | Number of subjects with AEs [1, 15]: 1 (33%) | Severity of AEs [1, 15]: Mild | duration of hardening of the vein upon palpation until resolved ([1]; 2 subjects in cohort 3): ~4 months | Median duration of AEs [1, 16]: 13 days | Number of AEs [1, 16]: 2 | Number of infusion site AEs [1, 16]: 2 | Number of subjects with AEs [1, 16]: 1 (33%) | Severity of AEs [1, 16]: Mild | Median duration of AEs [1, 17]: 22 days | Number of AEs [1, 17]: 2 | Number of infusion site AEs [1, 17]: 2 | Number of subjects with AEs [1, 17]: 1 (33%) | Severity of AEs [1, 17]: Mild | central nervous system symptoms or signs ([1]; all dose levels): no symptoms or signs of engagement of the central nervous system | serious AEs ([1]; all dose levels): No serious AEs | number of AEs related to the administration site ([1]; cohorts 1–3): 15 | subjects with AEs related to the administration site ([1]; cohorts 1–3, 10 of 17 subjects): 59% | subjects with AEs related to the administration site ([1]; cohorts 4–6, 9 of 18 subjects): 50% | number of AEs related to the administration site ([1]; cohorts 4–6, changed administration procedure): 15 | overall safety and tolerability ([1]; doses up to 6 mg/kg): safe and systemically well‐tolerated; also recorded: safe and well‐tolerated systemically | time to full recovery of infusion site AEs ([1]; in vivo): up to 110 days | related AEs that were related to the infusion site ([1]; mild, temporary): 33 of 34 | number of AEs considered related to AP30663 administration ([1]; of 73 AEs in 30 of 47 subjects): 34 | Geometric mean Cmax of AP30663 ([2]; 1 mg/kg, 5 mg/mL): 3398 ng/mL | Geometric mean Cmax of AP30663 ([2]; 1.5 mg/kg, 1 mg/mL): 4428 ng/mL | Geometric mean Cmax of AP30663 ([2]; 2 mg/kg, 1 mg/mL): 4644 ng/mL | Geometric mean Cmax of AP30663 ([2]; 2 mg/kg, 5 mg/mL): 6609 ng/mL | Geometric mean Cmax of AP30663 ([2]; 2 mg/kg, 10 mg/mL): 7154 ng/mL | Geometric mean Cmax of AP30663 ([2]; 3 mg/kg, 1 mg/mL): 7950 ng/mL | Geometric mean Cmax of AP30663 ([2]; 4 mg/kg, 1 mg/mL): 7994 ng/mL | Geometric mean Cmax of AP30663 ([2]; 5 mg/kg, 1 mg/mL): 7941 ng/mL | observed maximum total plasma concentration ([2]; 6 mg/kg dose level): around 25.5 µM | Geometric mean Cmax of AP30663 ([2]; 6 mg/kg, 1 mg/mL): 10245 ng/mL | dose proportionality of Cmax ([2]; 1-6 mg/kg): less than dose proportional increase | median Tmax ([2]; 30‐minute linear infusion): 30 min | Volume of distribution ([2]; highest dose levels): 98.4 L | clearance ([2]; lower dose levels): 11.5 L/h | Volume of distribution ([2]; lowest dose): 65.8 L | mean clearance ([2]; overall): 12.5 ± 3.2 L/h | clearance ([2]; three highest dose levels): 15.9 L/h | dose normalized Cmax and area under the curve (AUC) ([2]; with increasing doses): decreased with increasing doses | ΔΔ Tp‐Tend ([3]; 1 mg/kg, 5 mg/mL): 1.9 ± 1.3 ms | ΔΔJp‐Tpc ([3]; 1 mg/kg, 5 mg/mL): 6.2 ± 3.0 ms | ΔΔQRS ([3]; 1 mg/kg, 5 mg/mL): 1.0 ± 1.0 ms | ΔΔQTcF ([3]; 1 mg/kg, 5 mg/mL, mean ± SD): 10.5 ± 3.3 ms | ΔΔ Tp‐Tend ([3]; 1.5 mg/kg, 1 mg/mL): 2.6 ± 1.4 ms | ΔΔJp‐Tpc ([3]; 1.5 mg/kg, 1 mg/mL): 7.0 ± 3.0 ms | ΔΔQRS ([3]; 1.5 mg/kg, 1 mg/mL): 0.9 ± 1.0 ms | ΔΔQTcF ([3]; 1.5 mg/kg, 1 mg/mL): 11.8 ± 3.4 ms | ΔΔ Tp‐Tend ([3]; 2 mg/kg, 1 mg/mL): 2.8 ± 1.4 ms | ΔΔJp‐Tpc ([3]; 2 mg/kg, 1 mg/mL): 7.2 ± 3.0 ms | ΔΔQRS ([3]; 2 mg/kg, 1 mg/mL): 0.9 ± 1.9 ms | ΔΔQTcF ([3]; 2 mg/kg, 1 mg/mL): 12.0 ± 3.5 ms | ΔΔ Tp‐Tend ([3]; 2 mg/kg, 5 mg/mL): 4.1 ± 1.7 ms | ΔΔJp‐Tpc ([3]; 2 mg/kg, 5 mg/mL): 8.8 ± 3.3 ms | ΔΔQRS ([3]; 2 mg/kg, 5 mg/mL): 0.6 ± 1.1 ms | ΔΔQTcF ([3]; 2 mg/kg, 5 mg/mL): 14.4 ± 3.9 ms | ΔΔ Tp‐Tend ([3]; 2 mg/kg, 10 mg/mL): 4.5 ± 1.8 ms | ΔΔJp‐Tpc ([3]; 2 mg/kg, 10 mg/mL): 9.2 ± 3.3 ms | ΔΔQRS ([3]; 2 mg/kg, 10 mg/mL): 0.5 ± 1.1 ms | ΔΔQTcF ([3]; 2 mg/kg, 10 mg/mL): 15.1 ± 4.1 ms | ΔΔ Tp‐Tend ([3]; 3 mg/kg, 1 mg/mL): 5.0 ± 1.9 ms | ΔΔJp‐Tpc ([3]; 3 mg/kg, 1 mg/mL): 9.8 ± 3.5 ms | ΔΔQRS ([3]; 3 mg/kg, 1 mg/mL): 0.4 ± 1.2 ms | ΔΔQTcF ([3]; 3 mg/kg, 1 mg/mL): 16.0 ± 4.3 ms | ΔΔ Tp‐Tend ([3]; 4 mg/kg, 1 mg/mL): 5.0 ± 1.9 ms | ΔΔJp‐Tpc ([3]; 4 mg/kg, 1 mg/mL): 9.9 ± 3.5 ms | ΔΔQRS ([3]; 4 mg/kg, 1 mg/mL): 0.4 ± 1.2 ms | ΔΔQTcF ([3]; 4 mg/kg, 1 mg/mL): 16.1 ± 4.3 ms | ΔΔ Tp‐Tend ([3]; 5 mg/kg, 1 mg/mL): 5.0 ± 1.9 ms | ΔΔJp‐Tpc ([3]; 5 mg/kg, 1 mg/mL): 9.8 ± 3.5 ms | ΔΔQRS ([3]; 5 mg/kg, 1 mg/mL): 0.4 ± 1.2 ms | ΔΔQTcF ([3]; 5 mg/kg, 1 mg/mL): 16.0 ± 4.3 ms | ΔΔ Tp‐Tend ([3]; 6 mg/kg, 1 mg/mL): 6.5 ± 2.3 ms | ΔΔJp‐Tpc ([3]; 6 mg/kg, 1 mg/mL): 11.7 ± 3.9 ms | ΔΔQRS ([3]; 6 mg/kg, 1 mg/mL): 0.1 ± 1.4 ms | effect on PR interval ([3]; all dose levels): no effect | effect on P‐wave duration ([3]; all dose levels): no effect | effect on QRS duration ([3]; all dose levels): no effect | effect on QTcF interval and QT subintervals ([3]; all dose levels): dose‐dependent transient effect | effect on RR interval ([3]; all dose levels): no effect | subjects with QTcF interval exceeding 450 ms ([3]; any dose level): no subject | subjects with QTcF interval prolongation of > 60 ms ([3]; any dose level): no subject | slope of concentration-effect on Tp‐Tend interval (± standard error) ([3]; prespecified linear model, P = 0.001): 0.670 ± 0.221 ms/(ug/mL) | slope of concentration-effect on QTcF interval (± standard error) ([3]; prespecified linear model, P = 0.003): 1.201 ± 0.431 ms/(ug/mL) | slope of concentration-effect on Jp‐Tpc interval (± standard error) ([3]; prespecified linear model, P = 0.007): 0.799 ± 0.327 ms/(ug/mL) | slope of concentration-effect on QRS duration (± standard error) ([3]; prespecified linear model, P = 0.870): −0.145 ± 0.129 ms/(ug/mL) | tremorography mean amplitude [4]: 0.2 mG^2•Hz^‐1 | tremorography recordings [4]: normal and unchanged | IC50 for the KCa2 channel, equivalent concentration [5]: ~ 300 ng/mL | inhibition of KCa2 channel subclasses [6]: inhibits all three subclasses of KCa2 channels | IC50 ([6]; read-out: IC50 for the KCa2 channel, preclinical, no reference given): 770 nM | IC50 ([6]; read-out: IC50 for the KCa2 channels, in vitro, ref unpublished data): ~1000 nM | IC50 [7]: 4 µM | free fraction [8]: 6.4% | tremor [9]: induced tremor | atrial refractoriness [10]: selectively increase atrial refractoriness; also recorded: increased atrial refractoriness | conversion of vernakalant‐resistant AF [10]: converted vernakalant‐resistant AF | effect on ventricular repolarization [10]: little or no effect | reinduction of AF [10]: prevented its reinduction | effect on the ventricular interval [11]: no effect

CN(CCOc1ccc(NS(C)(=O)=O)cc1)CCc1ccc(NS(C)(=O)=O)cc1 [Dofetilide, dofetilide]
effect on Jp‐Tpc interval per concentration [12]: 14.1 ms per ng/mL | effect on Tp‐Tend interval per concentration [12]: 14.5 ms per ng/mL
